# Results from ChEMBL document CHEMBL3792321, “Potentiation of Francisella Resistance to Conventional Antibiotics through Small Molecule Adjuvants” (Medchemcomm, 2016).
# Active and inactive are the calls of the source. No cut-off for these calls is given here.
# What was measured:
# [1] = Potentiation of colistin-induced antibacterial activity against Francisella novicida U112 assessed as reduction of colistin MIC at 100 uM after 48 hrs; assay type: functional, Francisella tularensis subsp. novicida U112
# How it was run: (§1)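 Inocula were 5 × 10^5 CFU/mL in CAMHB with 2% IsoVitaleX (F. philomiragia) or TSB-C (F. novicida). Adjuvant from a 100 mM DMSO stock was held at one fixed concentration; the control had no adjuvant. Antibiotic started at 2–2,048 µg/mL in twofold serial dilutions. Incubation was stationary at 37°C for 48 h. Antibiotic MIC was the lowest concentration with no growth, compared with and without adjuvant.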
# [2] = Potentiation of gentamicin-induced antibacterial activity against Francisella philomiragia ATCC 25015 assessed as MIC of gentamicin at 50 uM after 48 hrs (reference value: 0.5 ug/ml); assay type: functional; details: ATCC 25015, 48 h; how it was run: as §1
# [3] = Potentiation of gentamicin-induced antibacterial activity against Francisella novicida U112 assessed as MIC of gentamicin at 50 uM after 48 hrs (reference value: 1 ug/ml); assay type: functional, Francisella tularensis subsp. novicida U112; details: Francisella tularensis; how it was run: as §1
# [4] = Potentiation of azithromycin-induced antibacterial activity against Francisella novicida U112 assessed as MIC of azithromycin at 50 uM after 48 hrs (reference value: 2 ug/ml); assay type: functional, Francisella tularensis subsp. novicida U112; details: Francisella tularensis; how it was run: as §1
# [5] = Potentiation of streptomycin-induced antibacterial activity against Francisella philomiragia ATCC 25015 assessed as MIC of streptomycin at 50 uM after 48 hrs (reference value: 4 ug/ml); assay type: functional; details: ATCC 25015, 48 h; how it was run: as §1
# [6] = Effect on growth of Francisella philomiragia ATCC 25015 at 50 uM after 16 hrs by time kill assay
# How it was run: (§2)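 F. philomiragia from 24 h CAMHB/2% IsoVitaleX cultures was inoculated to 5 × 10^5 CFU/mL, with compound or as an untreated control. Tubes were shaken at 37°C. Samples taken at 8, 12, 16, 20 and 24 h were serially diluted and plated on cysteine heart agar with 5% rabbit blood. Plates were incubated at 37°C for 24–36 h, and CFU were counted.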
# [7] = Effect on growth of Francisella novicida U112 after 48 hrs; details: francisella tularensis subsp. novicida u112, 48 h
# How it was run: (§3)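 Cultures grown 24 h were diluted to 5 × 10^5 CFU/mL in CAMHB with 2% IsoVitaleX (F. philomiragia) or TSB-C (F. novicida). Compound came from a 100 mM DMSO stock, starting at 200 µM, in twofold serial dilutions over 12 wells. Plates were incubated stationary at 37°C for 48 h. MIC was the lowest concentration with no bacterial growth.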
# [8] = Effect on growth of Francisella philomiragia ATCC 25015 assessed as growth delay at 50 uM after 8 to 12 hrs by time kill assay; how it was run: as §2
# [9] = Potentiation of azithromycin-induced antibacterial activity against Francisella philomiragia ATCC 25015 assessed as MIC of azithromycin at 50 uM after 48 hrs (reference value: 4 ug/ml); assay type: functional; details: ATCC 25015, 48 h; how it was run: as §1
# [10] = Potentiation of colistin-induced antibacterial activity against Francisella philomiragia ATCC 25015 assessed as MIC of colistin at 50 uM after 48 hrs (reference value: 256 ug/ml); assay type: functional; details: ATCC 25015, 48 h; how it was run: as §1
# [11] = microbe, parasite or virus in culture; assay type: functional, Francisella tularensis subsp. novicida U112; details: Francisella tularensis, 48 h
# [12] = microbe, parasite or virus in culture; assay type: functional; details: Francisella philomiragia, ATCC 25015, 48 h
# [13] = Effect on growth of Francisella philomiragia ATCC 25015 after 48 hrs; how it was run: as §3
# [14] = Potentiation of colistin-induced antibacterial activity against Francisella novicida U112 assessed as reduction of colistin MIC at 50 uM after 48 hrs relative to control; assay type: functional, Francisella tularensis subsp. novicida U112; how it was run: as §1
# [15] = Potentiation of streptomycin-induced antibacterial activity against Francisella philomiragia ATCC 25015 assessed as reduction of streptomycin MIC at 50 uM after 48 hrs relative to control; assay type: functional; how it was run: as §1
# [16] = Potentiation of gentamicin-induced antibacterial activity against Francisella philomiragia ATCC 25015 assessed as reduction of gentamicin MIC at 50 uM after 48 hrs relative to control; assay type: functional; how it was run: as §1
# [17] = Potentiation of colistin-induced antibacterial activity against Francisella philomiragia ATCC 25015 assessed as reduction of colistin MIC at 50 uM after 48 hrs relative to control; assay type: functional; how it was run: as §1
# [18] = Potentiation of FR900098-induced antibacterial activity against Francisella philomiragia ATCC 25015 assessed as reduction of FR900098 MIC at 50 uM after 48 hrs relative to control; assay type: functional; how it was run: as §1
# [19] = Potentiation of azithromycin-induced antibacterial activity against Francisella philomiragia ATCC 25015 assessed as reduction of azithromycin MIC at 50 uM after 48 hrs relative to control; assay type: functional; how it was run: as §1
# [20] = tested on: Francisella tularensis subsp. novicida U112; test: Potentiation of azithromycin-induced antibacterial activity against Francisella novicida U112 assessed as reduction of azithromycin MIC at 50 uM after 48 hrs relative to control; assay type: functional; how it was run: as §1
SMILES,fold change (FC) [1],MIC [2] [µg/mL],MIC [3] [µg/mL],MIC [4] [µg/mL],MIC [5] [µg/mL],Activity [6],MIC [7] [µg/mL],Activity [8],MIC [9] [µg/mL],MIC [10] [µg/mL],MIC [11] [µg/mL],MIC [12] [µg/mL],MIC [13] [µM],fold change (FC) [14],fold change (FC) [15],fold change (FC) [16],fold change (FC) [17],fold change (FC) [18],fold change (FC) [19],Activity [20]
CCCCc1ccc(C(=O)NCCc2c[nH]c3ccccc23)cc1,16,0.25,4,1,4,Non-toxic,> 200,Toxic,0.5,8,512,1020,> 200,2,,,,,,
Cc1cc2nc(N)[nH]c2cc1C,,0.125,1,2,1,,> 200,,4,32,1020,1020,> 200,,4,4,,,,
CCCCc1ccc(C(=O)NCCCc2c[nH]c3ccccc23)cc1,,0.25,,,4,,,,2,64,,,> 200,,,,4,,,
CCCCCc1ccc(C2=NCCO2)cc1,,1,,,8,,,,2,512,,< 64,200,,,,,16,,
CCSC(=O)N1CCc2ccccc21,,0.5,4,0.125,4,,> 200,,0.5,256,1020,1020,> 200,,,,,,8,Active
